In ChEMBL document CHEMBL1138080, “Design and synthesis of novel 2-amino-5-hydroxyindole derivatives that inhibit human 5-lipoxygenase” (J Med Chem, 2006):

Assays:
[1] = molecular target: T1, Polyunsaturated fatty acid 5-lipoxygenase (Homo sapiens, UniProt P09917); assay: Inhibition of 5-LOX in A-23187-stimulated PNML
T1 sequence (P09917 whole entry): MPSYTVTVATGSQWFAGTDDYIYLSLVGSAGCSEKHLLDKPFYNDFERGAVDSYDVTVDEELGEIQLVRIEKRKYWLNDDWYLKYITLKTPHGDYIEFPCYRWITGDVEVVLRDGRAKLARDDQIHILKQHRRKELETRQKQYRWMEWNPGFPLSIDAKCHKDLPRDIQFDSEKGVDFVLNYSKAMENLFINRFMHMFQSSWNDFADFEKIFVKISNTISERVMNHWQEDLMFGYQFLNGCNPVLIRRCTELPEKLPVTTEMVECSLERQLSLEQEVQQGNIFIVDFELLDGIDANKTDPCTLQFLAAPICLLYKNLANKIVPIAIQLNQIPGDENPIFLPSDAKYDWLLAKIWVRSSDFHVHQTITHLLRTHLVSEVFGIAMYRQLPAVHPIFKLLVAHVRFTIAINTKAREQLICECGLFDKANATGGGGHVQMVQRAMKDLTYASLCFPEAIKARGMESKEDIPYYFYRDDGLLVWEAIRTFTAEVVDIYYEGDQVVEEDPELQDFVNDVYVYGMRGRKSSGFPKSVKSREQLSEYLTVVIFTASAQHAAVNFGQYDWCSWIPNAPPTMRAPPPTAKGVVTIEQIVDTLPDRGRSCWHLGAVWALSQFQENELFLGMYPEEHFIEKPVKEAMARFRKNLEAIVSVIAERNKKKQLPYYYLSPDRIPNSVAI
Outline: (§1)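 Freshly isolated human PMNL (10^7 in 1 mL PBS with 1 mg/mL glucose and 1 mM CaCl2) were preincubated with compound at 37 °C. They were then stimulated with 2.5 µM ionophore A23187 for 10 min at 37 °C and stopped with methanol, with prostaglandin B1 added as standard.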

[2] = molecular target: T1, Polyunsaturated fatty acid 5-lipoxygenase; assay: Inhibition of 5-LOX in A23187 and arachidonic acid-stimulated […]
Outline: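 Human PMNL (10^7/mL in PBS with glucose and 1 mM CaCl2) were preincubated with compound at 37 °C. They were then challenged with 2.5 µM A23187 plus 20 µM exogenous arachidonic acid for 10 min at 37 °C. The reaction was stopped with methanol and 5-LO products were quantified against a prostaglandin B1 standard.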

[3] = molecular target: T2, Polyunsaturated fatty acid 5-lipoxygenase (Homo sapiens) (UniProt P09917); assay: Inhibition of 5-LOX at 10 uM
T2 sequence (whole entry): T1 sequence (P09917 whole entry)
Outline: (§2)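 5-LO was human recombinant, expressed in E. coli JM 109 (pT3-5LO). Lysis, ammonium sulfate precipitation and a 100000g spin gave the S100 supernatant used as enzyme source. The assay contained 1 mM ATP and test compound or DMSO vehicle, and the enzyme was incubated with 20 µM arachidonic acid.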

[4] = molecular target: T2, Polyunsaturated fatty acid 5-lipoxygenase (Homo sapiens); assay: Inhibition of 5-LOX in A-23187-stimulated […] at 10 uM; outline: as §1
[5] = molecular target: T1, Polyunsaturated fatty acid 5-lipoxygenase; assay: Inhibition of 5-LOX; outline: as §2

IC50 [1]	IC50 [2]	inhibition [3]	inhibition [4]	IC50 [5]	Compound
1.2 µM	4.6 µM	72%	94%	3 µM	CCOC(=O)c1c(NC(C)c2ccccc2)[nH]c2ccc(O)cc12 (stereo not given)
–	–	42%	48%	–	COC(=O)c1c(NC(C)c2ccccc2)[nH]c2ccccc12 (stereo not given)
–	–	–	0%	–	CC(=O)c1c(N)[nH]c2ccc(O)cc12
7.3 µM	–	80%	65%	2.3 µM	CCOC(=O)c1c(Nc2ccccc2)[nH]c2ccc(O)cc12
–	–	36%	14%	–	CCOC(=O)c1c(N2CCN(c3ccccc3)CC2)n(C)c2ccc(OC)cc12
–	–	–	0%	–	Nc1[nH]c2ccc(O)cc2c1C(=O)c1ccccc1
–	–	81%	22%	–	CCOC(=O)c1c(N2CCN(c3ccc(F)cc3)CC2)[nH]c2ccc(O)cc12
2.8 µM	4.1 µM	62%	85%	10 µM	CC(Nc1[nH]c2ccc(O)cc2c1C#N)c1ccccc1 (stereo not given)
–	–	–	0%	–	N#Cc1c(N)[nH]c2ccc(O)cc12
9.7 µM	5.9 µM	51%	53%	9.8 µM	CCOC(=O)c1c(NC(C)c2ccccc2)[nH]c2ccccc12 (stereo not given)
5 µM	5.8 µM	69%	84%	2.3 µM	CCOC(=O)c1c(N2CCN(c3ccc(Cl)cc3)CC2)[nH]c2ccc(O)cc12
–	–	–	0%	–	CCOC(=O)c1c(N2CCN(C)CC2)[nH]c2ccc(O)cc12
–	–	–	0%	–	CCOC(=O)c1c(N2CCOCC2)[nH]c2ccc(O)cc12
> 20 µM	–	79%	22%	3.1 µM	CCOC(=O)c1c(N2CCN(c3ccccc3)CC2)[nH]c2ccc(O)cc12
–	–	–	0%	–	CCOC(=O)c1c(N2CCCCC2)[nH]c2ccc(O)cc12
–	–	61%	15%	–	CCOC(=O)c1c(N2CCN(Cc3ccccc3)CC2)[nH]c2ccc(O)cc12
–	–	–	0%	–	CCOC(=O)c1c(N(C)C)[nH]c2ccc(O)cc12
2.4 µM	–	–	–	0.3 µM	CCOC(=O)c1c(Nc2cccc(Cl)c2)[nH]c2ccc(O)cc12
–	–	–	0%	–	CCOC(=O)c1c(N2CCCC2)[nH]c2ccc(O)cc12
–	–	94%	77%	–	COC(=O)c1c(NC(C)c2ccccc2)[nH]c2ccc(O)cc12 (racemic)
–	–	24%	19%	–	CCOC(=O)c1c(Nc2cccnc2)[nH]c2ccc(O)cc12
5.2 µM	–	77%	76%	5 µM	CCOC(=O)c1c(Nc2ccc(C)cc2)[nH]c2ccc(O)cc12
7.2 µM	–	65%	71%	7.1 µM	C=CCN(CC=C)c1[nH]c2ccc(O)cc2c1C(=O)OCC
–	–	86%	93%	–	CC(=O)N(O)C/C=C/c1cccc(Oc2ccccc2)c1
